Source: PubChem BioAssay
In the library only some 4.1% were active in any assay of this set; here they are far more common.
hERG rescue: hERG (human) protection from proarrhythmic block; CHO-hERG, FluxOR thallium flux, dofetilide IC70 present; activation (rescue from dofetilide block), less the hit threshold, % at 10 µM; actives 0.51% (n = 310,000);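 active means activation above the mean of controls blocked by dofetilide plus 5 SD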;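 further: thallium influx through hERG after potassium depolarization seen as dye fluorescence rise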
Target sequence (Q12809 whole entry, looked up): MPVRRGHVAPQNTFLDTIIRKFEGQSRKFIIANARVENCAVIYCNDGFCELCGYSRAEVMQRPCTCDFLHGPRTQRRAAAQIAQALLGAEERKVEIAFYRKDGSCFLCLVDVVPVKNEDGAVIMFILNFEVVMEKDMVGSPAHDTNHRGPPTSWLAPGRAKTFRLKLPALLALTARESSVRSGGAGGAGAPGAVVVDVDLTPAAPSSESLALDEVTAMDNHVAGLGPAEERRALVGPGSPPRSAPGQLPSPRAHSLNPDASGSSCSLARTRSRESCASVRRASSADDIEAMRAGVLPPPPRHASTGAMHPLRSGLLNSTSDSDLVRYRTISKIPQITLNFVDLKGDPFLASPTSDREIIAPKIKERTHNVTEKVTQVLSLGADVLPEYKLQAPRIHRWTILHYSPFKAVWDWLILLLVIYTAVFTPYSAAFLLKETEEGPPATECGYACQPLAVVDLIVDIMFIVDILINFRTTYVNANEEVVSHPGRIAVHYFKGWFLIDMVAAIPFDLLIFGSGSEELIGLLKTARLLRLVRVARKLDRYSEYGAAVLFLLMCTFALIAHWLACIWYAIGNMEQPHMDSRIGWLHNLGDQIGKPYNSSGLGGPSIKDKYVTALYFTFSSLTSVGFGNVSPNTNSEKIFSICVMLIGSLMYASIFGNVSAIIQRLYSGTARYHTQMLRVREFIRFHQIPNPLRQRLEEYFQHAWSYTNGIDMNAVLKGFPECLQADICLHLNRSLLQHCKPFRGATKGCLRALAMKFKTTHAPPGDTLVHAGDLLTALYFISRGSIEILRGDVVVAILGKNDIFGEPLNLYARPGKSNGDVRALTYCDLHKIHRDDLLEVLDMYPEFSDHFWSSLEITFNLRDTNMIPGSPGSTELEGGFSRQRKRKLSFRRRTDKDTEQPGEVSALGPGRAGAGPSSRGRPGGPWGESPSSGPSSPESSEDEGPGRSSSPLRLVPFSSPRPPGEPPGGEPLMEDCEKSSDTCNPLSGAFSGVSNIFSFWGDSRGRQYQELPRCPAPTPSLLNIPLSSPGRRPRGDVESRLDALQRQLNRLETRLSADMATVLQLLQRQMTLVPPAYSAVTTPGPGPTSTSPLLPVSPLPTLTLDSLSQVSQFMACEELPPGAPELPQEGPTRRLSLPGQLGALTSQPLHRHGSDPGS
KCNK3 block: human KCNK3 channel inhibition, primary screen | CHO-KCNK3 thallium flux, FluxOR fluorescence; active compounds read low | actives 0.84% (n = 340,000) | AID 602410 | B-score at 10 µM;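 active means B-score under library mean minus 4 SD, starting fluorescence ratio at most library mean plus 5 SD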;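 further: more negative B-score means stronger inhibition of thallium flux through KCNK3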
KCNK9 block: blocks the human KCNK9 two-pore domain potassium channel | HEK293 KCNK9, FluxOR thallium flux fluorescence; active compounds read low | B-score at 10 µM | actives 1.2% (n = 310,000) | AID 488922;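 active means ratio B-score over 3 SD below the library mean, with starting fluorescence within 5 SD of its mean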;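 further: negative B-score means less thallium flux so channel inhibition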
Cl transport mod: modulates chloride dependent transport by human KCC2; KCC2 cells, thallium flux FluoZin-2 fluorescence; B-score of Tl+ flux slope (higher = more flux/activation; lower = inhibition) at 10 µM; actives 2.2% (n = 190,000); AID 1456;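 active means thallium flux slope and its plate-corrected score both differing from the plate sample mean at a set confidence after two filtering rounds, in either direction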;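 further: slope of fluorescence scaled to starting intensity during 10 to 20 s after thallium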
KCNQ1 inh: human KCNQ1 channel inhibition. actives 1.3% (n = 310,000). B-score at 10 µM. CHO-K1 KCNQ1, FluxOR thallium flux fluorescence; active compounds read high;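 active means compounds whose thallium flux B-score, printed positive for inhibition, exceeds three library SD while starting fluorescence stays within three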;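 further: channel opened by potassium depolarization with thallium stimulus after 20 min compound exposure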
KCNQ1 pot: potentiators or activators of human KCNQ1 potassium channel | CHO-K1 KCNQ1, thallium flux FluxOR fluorescence; active compounds read high | B-score at 10 µM | actives 0.35% (n = 310,000);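 active means fluorescence ratio B-score, a plate-corrected score, at least three library SD, with initial intensity B-score within 5 SD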
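Schedule – 37 °C overnight plating, 90-min dark dye load, 20-min compound pretreatment · System – stable KCNQ1 CHO-K1 line · Probe or stimulus – thallium- and potassium-containing depolarizing buffer · Measured by – kinetic FluxOR fluorescence, 10 s baseline plus 110 s post-stimulus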
KCNK9 inh conf: human KCNK9 inhibitor confirmation | shares compounds with KCNK9 block | HEK293 KCNK9 cells, FluxOR thallium flux fluorescence | inhibition, % at 10 µM | actives 43% (n = 4,900) | AID 492992;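 active means thallium signal inhibited by more than 5 SD of the compound-free buffer control wells, on both duplicate plates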
Kir21 sel: mouse Kir2.1 off-target activity of KCNK9 modulators. actives 4% (n = 4,900). AID 492993. inhibition, % at 10 µM. Kir2.1 cells, FluxOR thallium flux fluorescence. shares compounds with KCNK9 block;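 active means thallium signal drop more than 5 SD beyond the mean of the no-compound control wells, seen in both duplicate plates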;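 further: signal is fluorescence rise after thallium addition divided by baseline fluorescence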
KCNK9 uninduced: non-induced cell nonspecific activity of KCNK9 modulators | shares compounds with KCNK9 block | non-induced KCNK9-HEK293, FluxOR thallium flux | inhibition, % at 10 µM | actives 40% (n = 4,900) | AID 492997;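 active means thallium signal drop beyond 5 SD of the untreated control mean, on both duplicate plates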
A number is an active result; i = inactive; nt = no result shown.

SMILES	hERG rescue	KCNK3 block	KCNK9 block	Cl transport mod	KCNQ1 inh	KCNQ1 pot	KCNK9 inh conf	Kir21 sel	KCNK9 uninduced
CC(Sc1nccn1C)C(=O)c1c(N)n(C)c(=O)n(C)c1=O (stereo not drawn)	i	i	i	nt	i	i	nt	nt	nt
Cc1ccc(S(=O)(=O)N2CC3CCCN3c3ccc(C(F)(F)F)cc32)cc1 (stereo not drawn)	i	i	-19	nt	i	i	66%	i	40%
Cc1ccc(S(=O)(=O)N(C)C)cc1-n1c(SCC(=O)Nc2ccc(F)cc2)nc2ccccc2c1=O	i	i	-9.66	i	i	i	50.0%	i	24.5%
O=C(CC(C(=O)O)c1cccc(Cl)c1Cl)c1ccccc1 (stereo not drawn)	i	i	i	nt	i	i	nt	nt	nt
CCCOc1ccc(C(=O)C(CN2CCOCC2)c2ccccc2)cc1 (stereo not drawn)	i	i	i	i	i	i	i	i	i
S=c1[nH]nc(COc2cccc3ccccc23)n1Cc1ccccc1	i	i	i	i	i	i	nt	nt	nt
O=C(NCc1ccccc1)C1=C[C@H](C2CCCCC2)C[C@H](OCCCCO)O1	i	i	i	nt	i	i	i	i	i
Cc1csc2nc(CSc3nc4ccccc4o3)c(Br)n12	i	i	-12	i	i	i	i	i	46%
COc1ccccc1CN1CCN(S(=O)(=O)c2ccccc2)CC1	i	i	i	i	i	i	i	i	i
CCOC(=O)c1c(NC(=O)CSc2nnc(C)c(=O)[nH]2)sc(C)c1-c1ccc(C)cc1	i	i	i	i	i	i	i	i	i
Cc1ccc(C2CC2C(=O)NNC(=S)Nc2cccc(C)c2)cc1 (stereo not drawn)	i	i	i	i	i	i	i	i	i
C=CCn1c(C)c(C(C)=O)c(N2CCN(C(c3ccccc3)c3ccccc3)CC2)nc1=S	i	i	-8.15	i	i	i	37.0%	i	i
CCCc1cc(-c2nc(-c3ccc(Br)cc3)cs2)ccn1	i	i	-10	i	i	i	i	i	26%
CC(C)c1ccc(NC2CCCN(C(=O)c3cccs3)C2)cc1 (stereo not drawn)	i	i	i	nt	i	i	i	i	i
CSc1ccc(CN(C)CC(=O)Nc2ccc(C)cc2Br)cc1	i	i	i	i	i	i	i	i	i
S=c1[nH]nc(Cc2ccccc2)n1-c1cccc2ccccc12	i	i	i	i	i	i	i	i	i
CCN(C(=O)Cn1nc(C)c([N+](=O)[O-])c1C)c1c(N)n(Cc2ccccc2)c(=O)[nH]c1=O	i	i	i	nt	i	i	nt	nt	nt
CCOC(=O)COc1nc(-c2ccco2)cc(-c2ccco2)c1C#N	i	i	-10.5	i	i	i	67.0%	i	36.0%
CN(C(=O)c1ccc(NC(=O)Cc2cccc(NC(=O)C3CCN(C(=O)C4CCCC4)CC3)c2)cc1)C1CC1	nt	i	nt	nt	nt	nt	nt	nt	nt
Cc1ccc(C2CC2C(=O)NNC(=S)Nc2cccc(Cl)c2)cc1 (stereo not drawn)	i	i	i	i	6	i	i	i	i
CCOC(=O)N1CC(C)N(C(=S)Nc2ccccc2)CC1C (stereo not drawn)	nt	i	nt	nt	nt	nt	nt	nt	nt
Cc1ccc(F)cc1NC(=O)c1sc2ncn(CC(=O)N3CCN(c4ccccn4)CC3)c(=O)c2c1C	i	i	i	nt	i	i	nt	nt	nt
CC1CCN(CC(=O)n2c3c(c4ccccc42)CCCC3)CC1	i	i	i	i	i	i	i	i	i
COc1ccccc1NC(=O)/C(=C/c1cccc([N+](=O)[O-])c1)c1ccccc1	i	i	-8.6	i	6	i	54%	i	38%
COC(=O)c1ccc(COc2ccccc2/C=C(\C#N)C(=O)Nc2c(C)cccc2C)cc1	i	i	-13.2	i	i	i	76.0%	i	34.0%
SMILES	hERG rescue	KCNK3 block	KCNK9 block	Cl transport mod	KCNQ1 inh	KCNQ1 pot	KCNK9 inh conf	Kir21 sel	KCNK9 uninduced
CCOc1ccccc1OCCCOc1ccc(C)cc1Cl	i	i	i	nt	i	i	i	i	32%
CSc1ccccc1NC(=O)c1cc(S(=O)(=O)N(C)C)ccc1N1CCCC1	i	i	i	nt	i	i	i	i	i
NS(=O)(=O)c1ccc(NC(=S)Nc2ccn(Cc3cccc4ccccc34)n2)cc1	i	i	i	i	i	i	i	i	i
c1ccc(OCCOc2ccccc2-c2nnco2)cc1	i	i	-8.35	i	i	i	i	i	28.5%
CN(CC(=O)Nc1ccc(F)c(F)c1F)C(=O)/C=C/c1ccco1	nt	i	nt	nt	nt	nt	nt	nt	nt
Cc1cc(Cl)ccc1NC(=S)N1CCN(Cc2ccc3c(c2)OCO3)CC1	i	i	i	i	i	i	nt	nt	nt
COc1ccc(OC)c(-c2nc(C(=O)NCC3CCCO3)cc3c2[nH]c2ccccc23)c1 (stereo not drawn)	i	i	i	nt	i	i	nt	nt	nt
CCCNc1nc(-c2ccccc2)c(C(=O)OCC)cc1C#N	i	i	i	nt	i	i	nt	nt	nt
CC(C(=O)NC1CCCC1)N(C(=O)c1ccc(-c2ccccc2)[nH]1)c1ccccc1F (stereo not drawn)	i	i	i	i	6	i	i	i	i
Cc1c(CCC(=O)NCC(=O)NCC(=O)O)c(=O)oc2cc3oc4c(c3cc12)CCCC4	i	i	i	nt	i	i	nt	nt	nt
O=C(c1cc(COc2ccc(F)cc2Cl)on1)N1CCCCC1c1cccnc1 (stereo not drawn)	i	i	i	nt	i	i	nt	nt	nt
Cc1cccc(-n2nc(C(=O)c3ccco3)cc(-c3nc4ccccc4[nH]3)c2=N)c1	i	i	i	i	10	i	i	i	i
Cc1cc(N2CCN(c3ccccc3)CC2)nc(N)n1	i	i	i	i	i	i	nt	nt	nt
Cc1cnc(C(=O)OCC(=O)NCc2ccc(Cl)cc2)cn1	nt	i	nt	nt	nt	nt	nt	nt	nt
Cc1ccc(-c2cn(-c3ccccc3F)c(=S)[nH]2)cc1	i	i	i	nt	i	i	nt	nt	nt
O=c1c2ccccc2ncn1CCCSc1ccc(Cl)cc1	i	i	i	i	i	i	nt	nt	nt
COc1ccc(C2CC(=O)N3CN(c4ccc(C)c(Cl)c4)CSC3=C2C#N)cc1 (stereo not drawn)	i	i	i	i	i	i	i	i	i
COc1ccc(S(=O)(=O)N2CCCCCC2)cc1NC(=O)c1ccccc1	i	i	i	nt	i	i	nt	nt	nt
O=C(NC(=S)N1CCCc2ccccc21)c1ccccc1	i	i	i	nt	i	i	nt	nt	nt
CC(C)[C@H]1COCCS(=O)(=O)N1Cc1ccccc1-c1ccc(C(C)(C)C)cc1	nt	i	nt	nt	nt	nt	nt	nt	nt
CC1=CC(C)C2(COC(=O)Nc3ccccc3)COC(C)C1C2C (stereo not drawn)	i	i	i	i	i	i	i	i	i
